Bridges are numbered along the chain shown (N, C = ends). Where no end group is shown, it is not given here.

In one data set the test system is HCC-LM3 cells. The experiment in a line: Confocal fluorescence microscopy of probe binding to HCC-LM3 cells. Particulars: 6 nM probe, 2 h incubation, Fig. 1B. Type of data set: cell-based, human. In short, it runs like this: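 HCC-LM3 cells were grown on glass coverslips for 24 h, then incubated with 6 nM Cy7-labelled probe for 2 h and washed three times in PBS. They were fixed in 4% paraformaldehyde, permeabilised with 0.2% Triton X-100 and blocked with 5% BSA. Staining used rabbit anti-integrin α6 (1:250, overnight, 4°C), then fluorescein goat anti-rabbit (1:1,000, 1 h, 37°C), with DAPI for nuclei. Imaged by confocal microscopy.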

The next data set has as its system major organs. The experiment in a line: In vivo toxicity by H&E staining of major organs. Particulars: imaging dose; heart, spleen, lung, kidney, brain of H22 tumor-bearing nude mice vs control group, Supplementary Fig. 9.
Data set [1] has as its system orthotopic HCC-H22 tumors. The experiment in a line: NIRF imaging and biodistribution, orthotopic HCC-H22 tumor model. Particulars: orthotopic HCC-H22, tumor and major organs 48 h after injection, Fig. 3. The class given is in vivo, mice. In short, it runs like this:
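Nude mice carried orthotopic luciferase-tagged H22 liver lesions and received Cy7-labelled probe or Cy7-control peptide i.v. by tail vein. NIRF imaging used 740 nm excitation and a 780 nm filter. Mice were killed 48 h post-injection, and tumor, heart, liver, spleen, kidney, lung and brain were imaged ex vivo. Organ fluorescence intensity was quantified.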

Another data set has as its system H22 cells. The experiment in a line: CCK-8 in vitro cytotoxicity assay. Type of data set: cell-based, mouse. Particulars: 0 to 500 nM, 48 h or 72 h, Supplementary Fig. 3. Put shortly: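 H22 mouse hepatoma cells grown in DMEM with 10% FBS and 1% pen/strep at 37°C, 5% CO2. Cells were seeded at 3×10^3 per well and left 24 h, then exposed to the Cy7-labelled peptide probe at 0–500 nM for 48 h or 72 h. CCK-8 reagent was then added for 2 h, and absorbance was read at 450 nm.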

For data set [2], the system named is orthotopic HCC-LM3 tumors. The experiment in a line: NIRF imaging, orthotopic HCC-LM3 tumor model. Particulars: post-injection; sustained until 24 h. Type of data set: in vivo, mice.
The subject of data set [3] is subcutaneous HCC-LM3 tumor. Nature of the data set: NIRF imaging and ex vivo biodistribution, subcutaneous HCC-LM3 tumor model. The class given is in vivo. To be noted: mice, i.v., statement of the discussion.
Data set [4] deals with subcutaneous HCC-LM3 tumors. The experiment in a line: Photoacoustic imaging, subcutaneous HCC-LM3 tumors. To be noted: after i.v. injection, 0 to 48 h. Type of data set: in vivo, mice.
The next data set relates to integrin a6. To be noted: peptide identified by phage display; cited from earlier work.
For another data set, the system named is orthotopic HCC lesions. The experiment in a line: NIRF imaging with Cy5 probe, orthotopic HCC mice. Type of data set: in vivo. Particulars: i.v., Supplementary Fig. 1.

On to “CGGGGGGGC (cysteine pairing not given here) [Cy7-control, reference compound]”, for which, in the data set on HCC-LM3 cells, the “Fluorescence signal in cells by confocal microscopy” value was “no fluorescence response”.
Regarding “CRWYDENAC (disulfide 1-9 (inferred)) [Cy7-RWY]”, in the data set with major organs, the “Cell and tissue damage in major organs (H&E)” value is “did not find significant cell and tissue damage”. Also, in data set [1], the “Ex vivo fluorescence signal in tumors” value was “high level of the fluorescence signal”. Besides, the “Cytotoxicity (cell viability, CCK-8)” value in the data set on H22 cells is “no significant cytotoxicity”. In data set [2], the “Time at which tumor fluorescence signal reached a steady level” value amounted to 6 h. The Renal clearance result in data set [3] was “fast renal clearance”. For the same sequence, the “Fluorescence signal in cells by confocal microscopy” value in the data set on HCC-LM3 cells was “Strong red fluorescence signals”. Also, in data set [4], the “Time at which NIRF and PA signals in the tumor peaked” value was 24 h; the “Time at which NIRF and PA signals started to accumulate in the tumor” value was 2 h.
For “CRWYDENAC (disulfide 1-9 (inferred)) [RWY]”, the “Binding to integrin a6” value in the data set on integrin a6 was “high specificity and affinity”.
Turning to “CRWYDENAC (disulfide 1-9 (inferred)) [Cy5-RWY]”, the “Homing of probe to HCC lesions (NIRF)” value with orthotopic HCC lesions was “specifically homed to HCC lesions”.

The values above are taken from article PMC9647114 (Journal of Clinical and Translational Hepatology, 2022).
